Shown are actives, neighbours in structure and some others; about 3.1% of the full set was active somewhere.
GPR7 antagonist: human neuropeptides B/W receptor 1 antagonism; P48145; GPR7-expressing cells, fluorescence antagonist assay; inhibition, % at 4.4 µM; 1.1% of 290,000 active; in the data active means inhibition above about 16%, passing the limit was not always enough;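 further: cells stimulated with the agonist NPW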
OX1R antag-1: antagonists of human orexin 1 receptor. 0.43% of 330,000 active. inhibition, % at 5 µM. O43613. AID 434989. CHO/OX1R cells, Fluo-8 calcium fluorescence, orexin A;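 active means inhibition above its plate's threshold, mean inhibition of all tested compounds on the plate plus 3 SD, cut at about 37% in these data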
Target sequence (O43613 whole entry, looked up): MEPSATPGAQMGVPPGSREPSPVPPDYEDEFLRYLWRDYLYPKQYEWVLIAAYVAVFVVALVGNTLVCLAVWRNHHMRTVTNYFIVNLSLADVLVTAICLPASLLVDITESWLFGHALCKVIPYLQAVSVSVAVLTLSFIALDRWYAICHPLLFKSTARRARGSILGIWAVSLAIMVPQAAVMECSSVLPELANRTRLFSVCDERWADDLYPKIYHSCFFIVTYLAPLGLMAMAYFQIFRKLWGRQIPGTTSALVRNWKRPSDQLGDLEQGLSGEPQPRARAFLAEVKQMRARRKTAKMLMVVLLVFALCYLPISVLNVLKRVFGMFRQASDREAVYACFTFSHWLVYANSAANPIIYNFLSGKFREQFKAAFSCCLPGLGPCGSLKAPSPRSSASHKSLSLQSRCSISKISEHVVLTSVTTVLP
CHO parental Ca: signal in parental CHO cells, OX1R antagonist counter-screen | inhibition, % at 5.6 µM | AID 463079 | parental CHO-K1, ATP-induced calcium, Fluo-8 fluorescence | 0.63% of 330,000 active;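 active means inhibition above that plate's mean sample inhibition plus 3 SD, cut at about 26% in these data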
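test system = CHO parental line | reagent = ATP stimulus | measured by = intracellular calcium via Fluo-8 no-wash fluorescent dye | control set = ATP and no-ATP DMSO wells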
OX1R antag-2: antagonists of human orexin 1 receptor (OX1R). AID 485270. O43613. OX1R-expressing cells, FRET antagonist read-out. inhibition, % at 6.6 µM. 1.8% of 330,000 active; in the data active means inhibition mostly above about 38%, no sharp cut-off; inactive means mostly below about 40%
GalR3 antagonist: blocks the human galanin receptor 3; O60755; HEK293 GalR3-CNG cAMP membrane potential fluorescence; galR3 body fused to GalR1 C-terminus; inhibition, % at 3 µM; 0.44% of 360,000 active; AID 651719;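 active means inhibition above the screen-wide average plus 3 SD, cut at about 13% in these data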;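 further: forskolin and galanin both at EC90 stimulate the cells; cAMP rise reported by CNG channel membrane potential dye signal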
GPR7 antag cf: confirmation of human GPR7 antagonists; shares compounds with GPR7 antagonist; GPR7-expressing cells, calcium fluorescence antagonist mode; inhibition, % at 4.4 µM; 52% of 2,400 active; in the data active means inhibition above about 24%;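 further: stimulated with the GPR7 agonist NPW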
MCHR1 antag: counter-screen for GPR7 antagonists: antagonists of human MCHR1. AID 2148. inhibition, % at 4.4 µM. shares compounds with GPR7 antagonist. 62% of 2,400 active. MCHR1-expressing cells, fluorescence antagonist assay; in the data active means inhibition above about 22%
Of the large screens only hits and unclear results are named; the others gave an inactive call (follow-up assays come after a bar, where shown).

CCC(CC)C1C(C#N)=C(N)SC(N)=C1C#N	GPR7 antagonist 22 | GPR7 antag cf inactive | MCHR1 antag inactive
C(=C\c1ccccc1)/CSc1nnc(-c2ccccc2)n1Cc1ccco1	GPR7 antagonist 32 | GPR7 antag cf 41 | MCHR1 antag 64
O=S(=O)(c1ccc(OCC(O)CN2CCN(c3ccccc3)CC2)cc1)N1CCOCC1 (stereo unspecified)	GPR7 antagonist 25 | GPR7 antag cf inactive | MCHR1 antag inactive
O=C(Cc1nc2ccccc2s1)c1ccc(O)cc1O	GPR7 antagonist 25.3 (no result: GalR3 antagonist) | GPR7 antag cf inactive | MCHR1 antag inactive
Cc1ccc(C(OCC(O)CNCc2ccc(F)cc2)c2ccccc2)cc1 (stereo unspecified)	GPR7 antagonist 41 | GPR7 antag cf 30 | MCHR1 antag 65
Cc1c(=O)n(OCc2ccc(Cl)cc2)c2ccccc2[n+]1[O-]	none
O=c1[nH]c2ccccc2c(O)c1Cc1ccccc1	GPR7 antagonist 22 | GPR7 antag cf inactive | MCHR1 antag inactive
O=C(NC(NC(=S)Nc1ccccc1Cl)C(Cl)(Cl)Cl)c1cccc(Cl)c1 (stereo unspecified)	GPR7 antagonist 27 | GPR7 antag cf 49 | MCHR1 antag 61
Cc1cc(C=O)c(C)n1-c1ccc(Oc2ccc([N+](=O)[O-])cn2)cc1	GPR7 antagonist 26.7 | GPR7 antag cf 35.9 | MCHR1 antag 52.5
Nc1nnnn1CC(=O)OCc1cccc(Br)c1	GPR7 antagonist 27.2 | GPR7 antag cf inactive | MCHR1 antag inactive
CCCCN(CC)CCCNC(=O)c1ccc2c(c1)N(CC)C(=O)c1ccccc1S2(=O)=O	none
CC(=O)N1CCN(c2ccc(N3CCN(Cc4ccccc4)[C@@H](C)C3)c(C)c2)[C@@H](C)C1	none (no result: GPR7 antagonist, OX1R antag-1, CHO parental Ca, OX1R antag-2)
O=C(Nc1ccccc1)c1ccc(S(=O)(=O)Nc2cccc(O)c2)cc1	none
S=C(NCCN(C1CCCCC1)C1CCCC1)Nc1cccc(Cl)c1	GPR7 antagonist 55 | GPR7 antag cf 60 | MCHR1 antag 69
COc1ccccc1CNCC(O)Cn1c2ccccc2c2ccccc21 (stereo unspecified)	GPR7 antagonist 37 | GPR7 antag cf 68 | MCHR1 antag 73
O=C(COC(=O)c1ccc(O)cc1O)Nc1cccc2ccccc12	none (no result: GPR7 antagonist)
CC(=O)c1ccc([N+](=O)[O-])c(CS(=O)(=O)c2ccc(Cl)cc2)c1	none
Cc1ncsc1CCOC(=O)c1cccnc1	none
CCCC(=O)Nc1cccc(-c2cn3cccnc3n2)c1	GPR7 antagonist 68 | GPR7 antag cf inactive | MCHR1 antag inactive
Cc1ccc(-n2nc3c(=O)n(CC(=O)NC(C)CCc4ccccc4)nc(C)c3c2C)cc1 (stereo unspecified)	none (no result: GalR3 antagonist)
CCN(CC)CC(O)Cn1c(C)c(-c2ccccc2)c2cc([N+](=O)[O-])ccc21 (stereo unspecified)	GPR7 antagonist 41 | GPR7 antag cf 45 | MCHR1 antag 48
Cc1cnc(C(=O)OCc2cc(=O)n3c(C)cccc3n2)cn1	none (no result: GPR7 antagonist)
COc1ccccc1-n1c(SCC(=O)NC2CCCCC2)nc2c(c1=O)SCC2	GPR7 antagonist 29.1 | GPR7 antag cf inactive | MCHR1 antag inactive
O=C(CCCC1=NS(=O)(=O)c2ccccc2N1)N1CCN(c2ccc([N+](=O)[O-])cc2)CC1	none
N/C(=N\OC(=O)COc1ccc(Cl)cc1Br)c1cccnc1	GPR7 antagonist 23.8 | GPR7 antag cf inactive | MCHR1 antag inactive
CN(Cc1cccs1)C(=O)CCCc1c[nH]c2ccccc12	GPR7 antagonist 33 | GPR7 antag cf 33 | MCHR1 antag 45
Cc1cc(C(F)(F)F)n2[nH]c(=O)c(N=Nc3ccccc3)c2n1	none
O=C(CN1C(=O)c2ccccc2C1=O)Nc1ccccc1F	GPR7 antagonist 21 | GPR7 antag cf inactive | MCHR1 antag 38
CCOc1ccccc1N1CCN(c2ncnc3scc(-c4ccc(OC)cc4)c23)CC1	GPR7 antagonist 54 | GPR7 antag cf inactive | MCHR1 antag 54
Fc1ccc(CNC(=S)Nc2cccc(Cl)c2)cc1	GPR7 antagonist 36, CHO parental Ca 41 | GPR7 antag cf inactive | MCHR1 antag 53
Cc1cc(N2CCN(C(C(=O)NC3CCCC3)c3ccc(-c4ccccc4)cc3)CC2)c2ccccc2n1 (stereo unspecified)	none (no result: GPR7 antagonist, OX1R antag-1, CHO parental Ca, OX1R antag-2)
CC(C)(C)C(=O)NC1(C(F)(F)F)NC(=O)N(Cc2ccccc2)C1=O (stereo unspecified)	GPR7 antagonist 25 | GPR7 antag cf inactive | MCHR1 antag inactive
CC(C)Cn1c(N)c(C(=O)CSc2nnc(C3CC3)n2C2CC2)c(=O)n(C)c1=O	none (no result: GPR7 antagonist, OX1R antag-1, CHO parental Ca, OX1R antag-2)
Cc1ccccc1C(=O)NCC(=O)N1CCN(C/C=C/c2ccccc2)CC1	none (no result: GPR7 antagonist)
COc1ccc(S(=O)(=O)N(CC(=O)Nc2ccc(S(=O)(=O)N3CCOCC3)cc2)Cc2ccc(F)cc2)cc1	GPR7 antagonist 24 | GPR7 antag cf 28 | MCHR1 antag inactive
CCCSc1nnc(CSc2nc3ccccc3s2)n1-c1ccccc1	GPR7 antagonist 32 | GPR7 antag cf inactive | MCHR1 antag 50
COc1ccc(C(C)=O)cc1CSC(=S)N1CCSCC1	none (no result: GPR7 antagonist, OX1R antag-1, CHO parental Ca, OX1R antag-2)
COc1ccccc1CCn1cnc(-c2ccccc2OC)c1CC(C)C	none (no result: GPR7 antagonist, OX1R antag-1, CHO parental Ca, OX1R antag-2)
O=C(NC12CC3CC(CC(C3)C1)C2)OCCNC1CCCCC1	GPR7 antagonist 26 | GPR7 antag cf inactive | MCHR1 antag inactive
O=[N+]([O-])c1ccc(Sc2ccccc2)nc1	none
Clc1ccc(OCCCNCc2ccccc2)c(Br)c1	GPR7 antagonist 26 | GPR7 antag cf 40 | MCHR1 antag 54
Oc1ccc(Br)cc1-c1cc(-c2ccccc2)n[nH]1	none
Cc1ccc(C2c3[nH]c4ccccc4c3C[C@H]3C(=O)N(c4ccccc4C(=O)NCCN4CCOCC4)C(=O)N23)cc1 (stereo partly specified)	GPR7 antagonist 28.4 | GPR7 antag cf inactive | MCHR1 antag 21.7
CCN1C(=O)[C@@H]2[C@@H](c3ccc(-c4cc(C(C)=O)cs4)cc3)N3CCC[C@@]3(C(=O)OC)[C@@H]2C1=O	none (no result: GPR7 antagonist, OX1R antag-1, CHO parental Ca, OX1R antag-2)
